# Assay results as given in article PMC9851027 (ACS Omega, 2023).
# Peptide text beside a SMILES is read from it. * marks the point of attachment. Propionyl = CCC(=O)*
# How the values were obtained:
# human NMUR2 [1] = biological target: T1, human NMUR2 (Homo sapiens, UniProt Q9GZQ4); assay: Functional in vitro FLIPR calcium mobilization assay; format: cell-based; settings: SD
# Outline: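 Recombinant Chem-1 cells overexpressing full-length human NMUR2, grown in DMEM/10% FBS with selection, seeded at 5×10^5 cells/mL 16 h before assay. Loaded with Calcium 6 dye plus 2 mM probenecid for 60 min at 37 °C. Fractions given as 12-point 1:3 dilutions in HBSS/20 mM Hepes/0.1% BSA, final 1.1 μM–[…]. Read by FLIPR at 0.5 Hz as peak minus baseline fluorescence; Hill fit, mean ± standard deviation of two experiments.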
# human NMUR2 [2] = biological target: T1, human NMUR2; assay: Competitive radioligand binding assay with [^125I]NMU-8
# T1 sequence (Q9GZQ4 whole entry): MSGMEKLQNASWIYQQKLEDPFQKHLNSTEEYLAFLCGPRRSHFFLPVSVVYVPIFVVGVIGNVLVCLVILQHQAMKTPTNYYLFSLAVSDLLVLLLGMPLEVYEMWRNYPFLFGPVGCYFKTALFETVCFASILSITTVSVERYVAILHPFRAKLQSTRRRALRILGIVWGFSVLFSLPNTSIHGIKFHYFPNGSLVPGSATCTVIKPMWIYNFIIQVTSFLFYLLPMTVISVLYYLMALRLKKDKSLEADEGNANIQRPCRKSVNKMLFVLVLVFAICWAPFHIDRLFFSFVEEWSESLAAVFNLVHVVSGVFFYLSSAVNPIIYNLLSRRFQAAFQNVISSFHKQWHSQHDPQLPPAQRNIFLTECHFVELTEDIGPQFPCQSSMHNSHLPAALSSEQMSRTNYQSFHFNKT
smiles,measurement,setting,value
CCC(=O)N[C@H](C(=O)N[C@@H](CC(C)C)C(=O)N[C@@H](CCC(N)=O)C(=O)N[C@@H](CCCNC(=N)N)C(=O)NCC(=O)N[C@@H](CO)C(=O)NCC(=O)N[C@H](C(=O)N[C@@H](C)C(=O)N[C@@H](C)C(=O)N[C@H](C(=O)N[C@@H](CC(=O)O)C(=O)N[C@@H](Cc1ccccc1)C(=O)N[C@H](C(=O)N[C@@H](CCCCN)C(=O)N[C@@H](CCCCN)C(=O)N[C@@H](CC(=O)O)C(=O)N[C@@H](Cc1c[nH]cn1)C(=O)N[C@H](C(=O)N[C@@H](C)C(=O)N[C@H](C(=O)N[C@@H](Cc1c[nH]c2ccccc12)C(=O)NCC(=O)N[C@@H](CCCNC(=N)N)C(=O)N1CCC[C@H]1C(=O)N[C@@H](Cc1ccccc1)C(=O)N[C@@H](Cc1ccccc1)C(=O)N[C@@H](CC(C)C)C(=O)N[C@@H](Cc1ccccc1)C(=O)N[C@@H](CCCNC(=N)N)C(=O)N1CCC[C@H]1C(=O)N[C@@H](CCCNC(=N)N)C(=O)N[C@@H](CC(N)=O)C(N)=O)[C@@H](C)O)[C@@H](C)O)[C@@H](C)O)C(C)C)[C@@H](C)O)[C@@H](C)CC [fraction c] (Propionyl-ILQRGSGTAAVDFTKKDHTATWGRPFFLFRPRN-NH2),EC50,human NMUR2 [1],1.02 nM
same,IC50,human NMUR2 [2],2.19 nM
